According to ChEMBL document CHEMBL4138178, “Green, unexpected synthesis of bis-coumarin derivatives as potent anti-bacterial and anti-inflammatory agents” (2018):
In brackets after ≈: the same amount, converted by molar mass.

Legend:
Assay type in all cases: functional
Erythrocyte = assay: Anti-inflammatory activity in human RBC membranes assessed as inhibition of heat-induced hemolysis at 100 ug/mL incubated for 20 mins at 54 degC by UV-VIS spectrometer analysis relative to control
How it was run: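 Washed human RBCs as 40% (v/v) stock in isotonic 10 mM sodium phosphate buffer pH 7.4 with 0.9% NaCl. Compound 0.1 mg/mL in isotonic buffer with 30 µL erythrocyte suspension, duplicate sets. One pair heated at 54 °C for 20 min, other held at 0-5 °C. Spun 3 min at 1300 rpm, supernatant absorbance at 540 nm. % inhibition = 100 × [1 − (OD2−OD1)/(OD3−OD1)]; vehicle control.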

Prevotella intermedia = assay: Antibacterial activity against Prevotella intermedia after 24 hrs by broth microdilution method
Escherichia coli = assay: Antibacterial activity against Escherichia coli MTCC 443 after 24 hrs by broth microdilution method; settings: MTCC 443, 24 h
How it was run: (§1)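 Broth tube dilution in BHI broth, run in triplicate. Strains sub-cultured at 35 °C for 48 h. Inoculum grown in BHI at 35 °C for 2–6 h and adjusted to 0.5 McFarland. Ten-tube serial dilution of compound, 200 µL diluted culture added to each tube. Media plus culture tube as control. Incubated 24 h at 37 °C; MIC read by turbidity.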

Enterococcus faecalis = assay: Antibacterial activity against Enterococcus faecalis MTCC 35550 after 24 hrs by broth microdilution method; settings: MTCC 35550, 24 h; how it was run: as §1
Staphylococcus aureus = assay: Antibacterial activity against Staphylococcus aureus MTCC 12598 after 24 hrs by broth microdilution method; settings: MTCC 12598, 24 h; how it was run: as §1
Bacillus cereus = assay: Antibacterial activity against Bacillus cereus after 24 hrs by broth microdilution method
Pseudomonas aeruginosa = assay: Antibacterial activity against Pseudomonas aeruginosa MTCC 25668 after 24 hrs by broth microdilution method; settings: MTCC 25668, 24 h; how it was run: as §1

Row | SMILES | inhibition at 100 µg/mL (Erythrocyte) [%] | MIC (Prevotella intermedia) [µg/mL] | MIC (Escherichia coli) [µg/mL] | MIC (Enterococcus faecalis) [µg/mL] | MIC (Staphylococcus aureus) [µg/mL] | MIC (Bacillus cereus) [µg/mL] | MIC (Pseudomonas aeruginosa) [µg/mL]
1 | Cc1ccc2oc(=O)cc(C3C(C#N)=C(N)Oc4c3c(=O)oc3ccccc43)c2c1 (centres undefined) | 11.2 | 6.25 (≈ 15.7 µM) | 6.25 (≈ 15.7 µM) | 1.56 (≈ 3.92 µM) | 6.25 (≈ 15.7 µM) | 6.25 (≈ 15.7 µM) | 25 (≈ 62.8 µM)
2 | CCOC(=O)C1=C(N)Oc2c(c(=O)oc3ccccc23)C1c1cc(=O)oc2c1ccc1ccccc12 (centres undefined) | 61.2 | 6.25 (≈ 13 µM) | 1.56 (≈ 3.24 µM) | 6.25 (≈ 13 µM) | 6.25 (≈ 13 µM) | 6.25 (≈ 13 µM) | 1.56 (≈ 3.24 µM)
3 | CCOC(=O)C1=C(N)Oc2c(c(=O)oc3ccccc23)C1c1cc(=O)oc2cc(C)ccc12 (centres undefined) | 69.4 | 6.25 (≈ 14 µM) | 6.25 (≈ 14 µM) | 6.25 (≈ 14 µM) | 12.5 (≈ 28.1 µM) | 25 (≈ 56.1 µM) | 6.25 (≈ 14 µM)
4 | COc1ccc2oc(=O)cc(C(CC(=O)O)c3c(O)c4ccccc4oc3=O)c2c1 (centres undefined) | 23.3 | 6.25 (≈ 15.3 µM) | 1.56 (≈ 3.82 µM) | 1.56 (≈ 3.82 µM) | 3.25 (≈ 7.96 µM) | 6.25 (≈ 15.3 µM) | 1.56 (≈ 3.82 µM)
5 | CCOC(=O)C1=C(N)Oc2c(c(=O)oc3ccccc23)C1c1cc(=O)oc2ccc(C)cc12 (centres undefined) | 42.3 | 6.25 (≈ 14 µM) | 1.56 (≈ 3.5 µM) | 6.25 (≈ 14 µM) | 3.25 (≈ 7.3 µM) | 6.25 (≈ 14 µM) | 6.25 (≈ 14 µM)
6 | O=C(O)c1cn(C2CC2)c2cc(N3CCNCC3)c(F)cc2c1=O [CIPROFLOXACIN] | – | 6.25 (≈ 18.9 µM) | – | 6.25 (≈ 18.9 µM) | – | 6.25 (≈ 18.9 µM) | –
7 | Cc1ccc2c(C3C(C#N)=C(N)Oc4c3c(=O)oc3ccccc43)cc(=O)oc2c1 (centres undefined) | 69.1 | 6.25 (≈ 15.7 µM) | 1.56 (≈ 3.92 µM) | 6.25 (≈ 15.7 µM) | 1.56 (≈ 3.92 µM) | 1.56 (≈ 3.92 µM) | 1.56 (≈ 3.92 µM)
8 | CCOC(=O)C1=C(N)Oc2c(c(=O)oc3ccccc23)C1c1cc(=O)oc2ccc(OC)cc12 (centres undefined) | 52.1 | 1.56 (≈ 3.38 µM) | 6.25 (≈ 13.5 µM) | 6.25 (≈ 13.5 µM) | 6.25 (≈ 13.5 µM) | 6.25 (≈ 13.5 µM) | 25 (≈ 54.2 µM)
9 | Cc1ccc2c(C3CC(=O)Oc4c3c(=O)oc3ccccc43)cc(=O)oc2c1 (centres undefined) | 36.8 | 3.25 (≈ 8.68 µM) | 1.56 (≈ 4.17 µM) | 3.25 (≈ 8.68 µM) | 6.25 (≈ 16.7 µM) | 6.25 (≈ 16.7 µM) | 25 (≈ 66.8 µM)
10 | O=C(O)CC(c1c(O)c2ccccc2oc1=O)c1cc(=O)oc2c1ccc1ccccc12 (centres undefined) | 59.1 | 25 (≈ 58.4 µM) | 3.25 (≈ 7.59 µM) | 1.56 (≈ 3.64 µM) | 6.25 (≈ 14.6 µM) | 6.25 (≈ 14.6 µM) | 6.25 (≈ 14.6 µM)
11 | O=C1CC(c2cc(=O)oc3c2ccc2ccccc23)c2c(c3ccccc3oc2=O)O1 (centres undefined) | 37.6 | 25 (≈ 60.9 µM) | 6.25 (≈ 15.2 µM) | 6.25 (≈ 15.2 µM) | 25 (≈ 60.9 µM) | 25 (≈ 60.9 µM) | 1.56 (≈ 3.8 µM)
12 | CCOC(=O)C1=C(N)Oc2c(c(=O)oc3ccccc23)C1c1cc(=O)oc2ccc(Cl)cc12 (centres undefined) | 62.2 | 1.56 (≈ 3.35 µM) | 6.25 (≈ 13.4 µM) | 1.56 (≈ 3.35 µM) | 12.5 (≈ 26.8 µM) | 25 (≈ 53.7 µM) | 1.56 (≈ 3.35 µM)
13 | N#CC1=C(N)Oc2c(c(=O)oc3ccccc23)C1c1cc(=O)oc2ccc(Cl)cc12 (centres undefined) | 43.3 | 6.25 (≈ 14.9 µM) | 6.25 (≈ 14.9 µM) | 3.25 (≈ 7.76 µM) | 25 (≈ 59.7 µM) | 25 (≈ 59.7 µM) | 6.25 (≈ 14.9 µM)
14 | CC(=O)Oc1ccccc1C(=O)O [ASPIRIN] | 36.2 | – | – | – | – | – | –
15 | O=C1CC(c2cc(=O)oc3ccc(Cl)cc23)c2c(c3ccccc3oc2=O)O1 (centres undefined) | 70.7 | 6.25 (≈ 15.8 µM) | 6.25 (≈ 15.8 µM) | 3.25 (≈ 8.23 µM) | 6.25 (≈ 15.8 µM) | 25 (≈ 63.3 µM) | 25 (≈ 63.3 µM)
16 | COc1ccc2oc(=O)cc(C3CC(=O)Oc4c3c(=O)oc3ccccc43)c2c1 (centres undefined) | 50.5 | 25 (≈ 64 µM) | 3.25 (≈ 8.33 µM) | 6.25 (≈ 16 µM) | 6.25 (≈ 16 µM) | 6.25 (≈ 16 µM) | 6.25 (≈ 16 µM)
17 | Cc1ccc2oc(=O)cc(C(CC(=O)O)c3c(O)c4ccccc4oc3=O)c2c1 (centres undefined) | 14.1 | 6.25 (≈ 15.9 µM) | 3.25 (≈ 8.28 µM) | 1.56 (≈ 3.98 µM) | 1.56 (≈ 3.98 µM) | 25 (≈ 63.7 µM) | 25 (≈ 63.7 µM)
18 | Cc1ccc2oc(=O)cc(C3CC(=O)Oc4c3c(=O)oc3ccccc43)c2c1 (centres undefined) | 31.4 | 3.25 (≈ 8.68 µM) | 1.56 (≈ 4.17 µM) | 6.25 (≈ 16.7 µM) | 12.5 (≈ 33.4 µM) | 50 (≈ 134 µM) | 25 (≈ 66.8 µM)
19 | COc1ccc2oc(=O)cc(C3C(C#N)=C(N)Oc4c3c(=O)oc3ccccc43)c2c1 (centres undefined) | 15.3 | 6.25 (≈ 15.1 µM) | 1.56 (≈ 3.76 µM) | 3.25 (≈ 7.84 µM) | 12.5 (≈ 30.2 µM) | 6.25 (≈ 15.1 µM) | 1.56 (≈ 3.76 µM)
20 | O=C(O)CC(c1c(O)c2ccccc2oc1=O)c1cc(=O)oc2ccc(Cl)cc12 (centres undefined) | 61.2 | 3.25 (≈ 7.87 µM) | 1.56 (≈ 3.78 µM) | 1.56 (≈ 3.78 µM) | 3.25 (≈ 7.87 µM) | 25 (≈ 60.6 µM) | 25 (≈ 60.6 µM)
21 | Cc1ccc2c(C(CC(=O)O)c3c(O)c4ccccc4oc3=O)cc(=O)oc2c1 (centres undefined) | 76.4 | 25 (≈ 63.7 µM) | 3.25 (≈ 8.28 µM) | 3.25 (≈ 8.28 µM) | 3.25 (≈ 8.28 µM) | 6.25 (≈ 15.9 µM) | 6.25 (≈ 15.9 µM)
22 | N#CC1=C(N)Oc2c(c(=O)oc3ccccc23)C1c1cc(=O)oc2c1ccc1ccccc12 (centres undefined) | 54.4 | 1.56 (≈ 3.59 µM) | 6.25 (≈ 14.4 µM) | 1.56 (≈ 3.59 µM) | 3.25 (≈ 7.48 µM) | 1.56 (≈ 3.59 µM) | 25 (≈ 57.5 µM)
